Laboratory results as given in article PMC10362183 (Heliyon, 2023).
Like-named read-outs stand apart in the source and are kept apart here.

Assays:
[1] = tested on: intracellular amastigotes of L. panamensis (MHOM/CO/87/UA140-EGFP strain); assay: Antileishmanial activity on intracellular amastigotes, flow cytometry; format: cell-based
How it was run: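 U-937 cells (3 × 10^5 cells/mL, RPMI-1640, 0.1 μg/mL PMA) infected with stationary-phase EGFP-transfected promastigotes at 15:1 for 3 h at 34 °C, then washed. After 24 h, test compound was added at 50, 12.5, 3.125 and 0.78 μg/mL for 72 h at 37 °C, 5% CO2. Amphotericin B served as positive control. Detached cells were read by flow cytometry (488/525 nm, 10,000 events). EC50 was by probit from MFI relative to untreated wells. Triplicates, ≥2 independent experiments.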

[2] = tested on: P. falciparum (3D7 strain); assay: Antiplasmodial activity, LDH assay; format: cell-based
[3] = tested on: human monocytes (U-937 ATCC CRL-1593.2); assay: Cytotoxic activity, MTT assay on U-937 cells; format: cell-based; conditions: 72 h
How it was run: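 Exponential-phase cells at 1 × 10^5 cells/mL in RPMI-1640 with 10% FBS. Test compound (200, 50, 12.5, 3.125 μg/mL) was added in PBS with 0.5% DMSO for 72 h at 37 °C, 5% CO2. MTT was then added for 3 h, the reaction stopped with isopropanol/SDS, and absorbance read at 570 nm. Viability was taken relative to untreated cells, with blank subtraction. LC50 was by probit linear regression. Triplicates, ≥2 independent experiments.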

[4] = tested on: Trypanosoma cruzi (Tulahuen strain transfected with the β-galactosidase gene); assay: Antitrypanosomal activity on intracellular amastigotes, β-galactosidase readout; format: cell-based; conditions: read-out: Trypanosomal CE50; intracellular amastigotes in U-937 cells, 72 h
[5] = Electrochemical measurements; format: physicochemical; conditions: cyclical cathodic and anodic currents, low potential range, ACN, TBAB 0.1 M
How it was run: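 Cyclic voltammetry used a glassy carbon working electrode, Ag/AgCl reference and platinum counter electrode, in acetonitrile with 0.1 M TBAB as supporting electrolyte. The scan ran from −1.5 to 2.5 V at 150 mV/s. p-Quinone was run under the same conditions as experimental control.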

[6] = read-out: Leishmanial CE50, intracellular amastigotes in U-937 cells, 72 h
[7] = read-out: Plasmodial CE50, 3D7 strain, 72 h
[8] = Leishmania panamensis, U-937, 72 h, read-out: Leishmanial CE50
[9] = Plasmodium falciparum, 3D7, 72 h, read-out: Plasmodial CE50, 3D7 strain, 72 h
[10] = Leishmania panamensis, read-out: Antileishmanial activity

| Compound | Cytotoxicity CL50 [3] [µM] | EC50 [1, 8] [µM] | EC50 [2, 9] [µM] | also measured |
| --- | --- | --- | --- | --- |
| 3-(4-Chlorobenzyl)-4H-thiochromen-4-one 1,1-dioxide [Compound 14c] | 20.81 | – | – | EC50 ([1]; read-out: Antileishmanial activity, Table 2, own compounds, repeats Table 1): 18.2 µM; EC50 [1, 6]: 18.2 µM; EC50 [2, 7]: 46.7 µM; EC50 [4]: 129 µM |
| 6-Phenyl-4H-thiochromen-4-one 1,1-dioxide [Compound 21d] | 276.03 | – | – | EC50 [1, 6]: 691 µM; EC50 [2, 7]: 75.4 µM; EC50 [4]: 260 µM |
| 6-Phenyl-4H-thiochromen-4-one 1,1-dioxide [Compound 21e] | 254.35 | – | – | EC50 [1, 6]: 74 µM; EC50 [2, 7]: 61.4 µM; EC50 [4]: 735 µM |
| O=C1C=CS(=O)(=O)c2ccccc21 [Compound 6a, 4H-Thiochromen-4-one 1,1-dioxide] | – | 137 | 717 | electrochemical behavior [5]: unexpected capacitive behavior |
| O=C1C=CS(=O)(=O)c2ccc(F)cc21 [Compound 6b, 6-Fluoro-4H-thiochromen-4-one 1,1-dioxide] | 274.83 | – | 111 | – |
| O=C1C=CS(=O)(=O)c2ccc(Cl)cc21 [Compound 6c, 6-Chloro-4H-thiochromen-4-one 1,1-dioxide] | 215.05 | – | 89.9 | – |
| O=C1C=CS(=O)(=O)c2ccc(Br)cc21 [Compound 6d, 6-Bromo-4H-thiochromen-4-one 1,1-dioxide] | – | 106 | 71.2 | – |
| O=C1C=CS(=O)(=O)c2cc(Br)ccc21 [Compound 6e, 7-Bromo-4H-thiochromen-4-one 1,1-dioxide] | 252.48 | – | 76.3 | – |
| O=C1C=CS(=O)(=O)c2c(Br)cccc21 [Compound 6f, 8-Bromo-4H-thiochromen-4-one 1,1-dioxide] | 318.45 | 149 | 82.8 | – |
| CC1=CC(=O)c2ccccc2S1(=O)=O [Compound 11a, 2-Methyl-4H-thiochromen-4-one 1,1 dioxide] | 59.12 | 35.6 | 140 | – |
| O=C1C(Cc2ccccc2Cl)=CS(=O)(=O)c2ccccc21 [Compound 14a, 3-(2-Chlorobenzyl)-4H-thiochromen-4-one 1,1-dioxide] | 83.61 | 289 | 71.2 | – |
| O=C1C(Cc2ccc(Cl)cc2)=CS(=O)(=O)c2ccccc21 [Compound 14b, 3-(4-Chlorobenzyl)-4H-thiochromen-4-one 1,1-dioxide] | – | 63.6 | 50.6 | EC50 [1, 10]: 63.6 µM |
| O=C1C(Cc2ccco2)=CS(=O)(=O)c2ccccc21 [Compound 17a, 3-(Furan-2-yl-methyl)-4H-thiochromen-4-one 1,1-dioxide] | – | 72.9 | 70.2 | EC50 [1, 10]: 72.9 µM |
| O=C1C(Cc2cccs2)=CS(=O)(=O)c2ccccc21 [Compound 17b, 3-(Thiophen-2-yl-methyl)-4H-thiochromen-4-one 1,1-dioxide] | 12.70 | 16.5 | 99.3 | EC50 [1, 10]: 16.5 µM |
| O=C1C=CS(=O)(=O)c2ccc(-c3cc(C(F)(F)F)cc(C(F)(F)F)c3)cc21 [Compound 21a, 6-(3,5-Bis(trifluoromethyl)phenyl) 4 H-thiochromen-4-one 1,1-dioxide] | 83.61 | 289 | 71.2 | – |
| O=C1C=CS(=O)(=O)c2cc(-c3cc(C(F)(F)F)cc(C(F)(F)F)c3)ccc21 [Compound 21b, 7-(3,5-Bis(trifluoromethyl)phenyl)-4H-thiochromen-4-one 1,1-dioxide] | 49.16 | 102 | 98.1 | – |
| O=C1C=CS(=O)(=O)c2c1cccc2-c1cc(C(F)(F)F)cc(C(F)(F)F)c1 [Compound 21c, 8-(3,5-Bis(trifluoromethyl)phenyl)-4H-thiochromen-4-one 1,1-dioxide] | 23.20 | 9.3 | 71.4 | EC50 [1, 10]: 9.3 µM |
